Measured values taken from ChEMBL document CHEMBL1151481, “Cytotoxic polyprenylated xanthones from the resin of Garcinia hanburyi” (J Nat Prod, 2009).

test system: HeLa; assay: Cytotoxicity against human HeLa cells after […] by MTT assay; assay type: functional, cell-based; settings: Homo sapiens, HeLa
Procedure, shortened: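 MTT read-out on HeLa cells, with an adriamycin positive control. Each determination was run in triplicate and reported as mean ± SEM. The 50% inhibitory concentration was obtained by interpolating concentration–inhibition curves.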

Row | Structure (SMILES) | IC50
1 | C=C(C)C1CCC2(C)CC1c1c(O)c3c(c(CC=C(C)C)c1O2)O[C@]12C(=C[C@]4(OC)C[C@H]1C(C)(C)O[C@@]2(C/C=C(/C)C(=O)O)C4=O)C3=O (stereo partly specified) | 910 nM
2 | CO[C@]12C=C3C(=O)c4c(O)c5c(c(CC=C(C)C)c4O[C@@]34[C@@H](C1)C(C)(C)O[C@@]4(C/C=C(/C)C(=O)O)C2=O)O[C@@](C)(CCC=C(C)C)C=C5 | 850 nM
3 | CO[C@]12C=C3C(=O)c4c(O)c5c(c(CC=C(C)C)c4O[C@@]34[C@@H](C1)C(C)(C)O[C@@]4(C/C=C(/C)CO)C2=O)OC(C)(C)C=C5 | 1210 nM
4 | CC(C)=CCC/C(C)=C/Cc1c(O)c(CC=C(C)C)c2c(c1O)C(=O)C1C=CCC3C(C)(C)OC4(CC=C(C)C(=O)O4)C13O2 (stereo unspecified) | 8680 nM
5 | COC(=O)/C(C)=C\C[C@@]12OC(C)(C)[C@@H]3C[C@@H](CC4C(=O)c5c(O)c6c(c(CC=C(C)C)c5O[C@]431)OC(C)(C)C=C6)C2=O (stereo partly specified) | 111000 nM
6 | CC(C)=CCc1c2c(c(O)c3c1O[C@]14C(C3=O)[C@@H](O)[C@@H]3C[C@H]1C(C)(C)O[C@@]4(C/C=C(/C)C(=O)O)C3=O)C=CC(C)(C)O2 (stereo partly specified) | 1710 nM
7 | CO[C@]12C=C3C(=O)c4c(O)c5c(c(CC=C(C)C)c4O[C@@]34[C@@H](C1)C(C)(C)O[C@@]4(C/C=C(/C)C(=O)O)C2=O)O[C@](C)(CCC=C(C)C)C=C5 | 930 nM
8 | CC(C)=CCC/C(C)=C/COc1cc(O)c2c(c1CC=C(C)C)O[C@]13C(=C[C@@H]4C[C@H]1C(C)(C)O[C@@]3(CC=C(C)C)C4=O)C2=O | 4090 nM
9 | CC(C)=CCC/C(C)=C/Cc1c(O)c(CC=C(C)C)c2c(c1O)C(=O)C1C(O)[C@@H]3C[C@H]4C(C)(C)O[C@@](C/C=C(/C)C(=O)O)(C3=O)[C@@]14O2 (stereo partly specified) | 5080 nM
10 | CC(C)=CCCC1(C)C=Cc2c(O)c3c(c(CC=C(C)C)c2O1)O[C@]12C(C3=O)C(O)[C@@H]3C[C@H]1C(C)(C)O[C@@]2(C/C=C(/C)C(=O)O)C3=O (stereo in doubt; 13) | 640 nM
11 | COc1cccc2c1C(=O)c1c(O)c3c(c(O)c1C2=O)C[C@@](O)(C(=O)CO)C[C@@H]3O[C@H]1C[C@H](N)[C@H](O)[C@H](C)O1 [DOXORUBICIN] | 410 nM
12 | CC(C)=CCc1c2c(c(O)c3c1OC(C)(C)C1CCC(C)=CC31)C(=O)C1=C[C@@H]3C[C@H]4C(C)(C)O[C@@](C/C=C(/C)C(=O)O)(C3=O)[C@@]14O2 (stereo partly specified) [GAMBOGEFIC ACID] | 560 nM
13 | CC(C)=CCC/C(C)=C/Cc1c(O)c2c(c3c1O[C@@H](C(C)(C)O)C3)O[C@]13C(=C[C@@H]4C[C@H]1C(C)(C)O[C@@]3(C/C=C(/C)C(=O)O)C4=O)C2=O [GAMBOGENIFIC ACID] | 1790 nM
14 | CC(C)=CCC[C@]1(C)C=Cc2c(O)c3c(c(CC=C(C)C)c2O1)O[C@]12C(=C[C@@H]4C[C@H]1C(C)(C)O[C@@]2(C/C=C(/C)C(=O)O)C4=O)C3=O [GAMBOGIC ACID] | 700 nM
15 | CC(C)=CCc1c2c(c(O)c3c1O[C@]14C(=C[C@@H]5C[C@H]1C(C)(C)O[C@@]4(C/C=C(/C)C(=O)O)C5=O)C3=O)C=CC(C)(CC/C=C/C(C)(C)O)O2 (stereo partly specified) [OXYGAMBOGIC ACID] | 1910 nM

same assay, conditions: hela

Row | Structure (SMILES) | IC50
16 | CC(C)=CCCC1(C)C=Cc2c(O)c3c(c(CC=C(C)C)c2O1)O[C@]12C(C3=O)C(O)[C@@H]3C[C@H]1C(C)(C)O[C@@]2(C/C=C(/C)C(=O)O)C3=O (stereo in doubt; 14) | 630 nM
